Test results published in paper PMC3513709 (The Biochemical journal, 2012).
Substitutions are numbered along the chain they refer to.

Assays:
YKL-39 = biological target: T1, YKL-39 (Homo sapiens, UniProt Q15782); test: Glycan array screen; format: binding; settings: AlexaFluor 488-labelled YKL-39, array of 264 glycans
T1 sequence (Q15782 27-390): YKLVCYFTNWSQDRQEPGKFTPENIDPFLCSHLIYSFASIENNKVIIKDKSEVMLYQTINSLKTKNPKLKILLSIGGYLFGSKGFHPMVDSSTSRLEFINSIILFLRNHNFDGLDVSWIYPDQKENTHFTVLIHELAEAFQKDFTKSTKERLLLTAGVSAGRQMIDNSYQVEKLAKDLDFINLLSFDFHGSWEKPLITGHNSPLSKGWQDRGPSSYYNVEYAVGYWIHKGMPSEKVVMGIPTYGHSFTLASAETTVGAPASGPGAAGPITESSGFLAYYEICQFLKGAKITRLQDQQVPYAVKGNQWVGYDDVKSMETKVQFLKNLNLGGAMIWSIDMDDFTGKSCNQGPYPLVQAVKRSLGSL
How it was run: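 Amino-linked natural and synthetic glycans were printed on modified glass slides, six replicates each. Dye-labelled protein was applied for 1 h at room temperature. Slides were spun dry and scanned at ex 495/em 520 nm. Means ± S.D. of four observations.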

[1] = biological target: hCHT (human chitotriosidase) (Homo sapiens, UniProt Q13231); test: Chitinase activity assay, steady-state kinetics; format: biochemical
hCHT (human chitotriosidase), sequence (Q13231 22-466): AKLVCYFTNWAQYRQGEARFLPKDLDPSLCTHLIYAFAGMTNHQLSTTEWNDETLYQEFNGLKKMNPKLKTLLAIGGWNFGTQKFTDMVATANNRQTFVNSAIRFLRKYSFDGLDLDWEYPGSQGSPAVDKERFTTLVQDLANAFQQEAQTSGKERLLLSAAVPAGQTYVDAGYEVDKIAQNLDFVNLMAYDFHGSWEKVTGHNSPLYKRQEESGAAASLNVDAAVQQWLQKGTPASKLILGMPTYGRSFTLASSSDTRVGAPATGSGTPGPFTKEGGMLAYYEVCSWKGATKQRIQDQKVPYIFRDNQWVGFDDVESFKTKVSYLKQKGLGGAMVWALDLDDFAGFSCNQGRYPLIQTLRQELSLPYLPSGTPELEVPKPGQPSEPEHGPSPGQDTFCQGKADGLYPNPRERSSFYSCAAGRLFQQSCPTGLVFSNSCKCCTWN
How it was run: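 Human chitotriosidase at 2 nM final with fluorigenic 4MU-(GlcNAc)3 in 0.2 M Na2HPO4/0.1 M citric acid pH 5.5, incubated 60 min at 37°C. Quenched with 3 M glycine/NaOH pH 10; 4MU product read at ex 360/em 460 nm. Reactions run in triplicate, with no-enzyme readings subtracted. Km and kcat from steady-state fit, means ± S.E.M. of three independent experiments.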

[2] = biological target: T2, YKL-39 S143D/I145E active mutant (Homo sapiens, UniProt Q15782, I145E/S143D); test: Chitinase activity assay, steady-state kinetics and inhibition; format: biochemical
T2 sequence (Q15782 27-390 S143D/I145E): T1 sequence (Q15782 27-390) with S117D, I119E
How it was run: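 S143D/I145E mutant was secreted from methanol-induced Pichia pastoris GS115 and purified by CM-Sepharose and size exclusion. 20 nM enzyme with 4MU-(GlcNAc)3 in 0.2 M Na2HPO4/0.1 M citric acid pH 5.5, 60 min at 37°C. Quenched with 3 M glycine/NaOH pH 10; read at ex 360/em 460 nm. Triplicates, no-enzyme blank subtracted. Kinetic parameters from curve fit over three independent experiments; Ki by non-linear regression.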

hAMCase = settings: cited from earlier work

## CC(=O)N[C@H]1[C@H](O[C@H]2[C@H](O)[C@@H](NC(C)=O)[C@H](O[C@H]3[C@H](O)[C@@H](NC(C)=O)C(O)O[C@@H]3CO)O[C@@H]2CO)O[C@H](CO)[C@@H](O[C@@H]2O[C@H](CO)[C@@H](O[C@@H]3O[C@H](CO)[C@@H](O[C@@H]4O[C@H](CO)[C@@H](O)[C@H](O)[C@H]4NC(C)=O)[C@H](O)[C@H]3NC(C)=O)[C@H](O)[C@H]2NC(C)=O)[C@@H]1O (stereo partly drawn) [(GlcNAc)6, chitohexaose]
YKL-39
  binding to YKL-39 in glycan array (relative fluorescence): strongest binders

## CC(=O)N[C@H]1[C@H](Oc2ccc3c(C)cc(=O)oc3c2)O[C@H](CO)[C@@H](O[C@@H]2O[C@H](CO)[C@@H](O[C@@H]3O[C@H](CO)[C@@H](O)[C@H](O)[C@H]3NC(C)=O)[C@H](O)[C@H]2NC(C)=O)[C@@H]1O [4MU-(GlcNAc)3, 4-methylumbelliferyl-β-D-N,N′,N′’-triacetylchitotriose]
[1]; fluorigenic pseudosubstrate, pH 5.5, 37°C
  kcat: 15.7 ± 0.3 s⁻¹
[1]; read-out: Michaelis constant (Km), fluorigenic pseudosubstrate, pH 5.5, 37°C
  Km: 53 ± 3 µM
[2]; YKL-39 S143D/I145E, fluorigenic pseudosubstrate, pH 5.5, 37°C
  kcat: 0.02 ± 0.0002 s⁻¹
[2]; read-out: Michaelis constant (Km), YKL-39 S143D/I145E, fluorigenic pseudosubstrate, pH 5.5, 37°C
  Km: 9 ± 1 µM

## CCc1nc2c([nH]1)c(=O)n(CCCn1c(=O)c3c(ncn3C)n(C)c1=O)c(=O)n2C [bisdionin G, 1-{3-[3,7-dimethyl-2,6-dioxo-2,3-dihydro-6H-purin-1(7H)-yl]propyl}-8-ethyl-3-methyl-1H-purine-2,6(3H, 7H)-dione]
[2]
  Ki: 120 ± 2 µM

## (GlcNAc)5
YKL-39
  binding to YKL-39 in glycan array (relative fluorescence): strongest binders

## Cn1cnc2c1c(=O)n(CCCn1c(=O)c3[nH]cnc3n(C)c1=O)c(=O)n2C [bisdionin F]
hAMCase
  activity against hAMCase: submicromolar
  selectivity for hAMCase over hCHT: selectivity over hCHT
